Screening data (PubChem)
GASC1 inh: inhibitors of GASC-1 (KDM4C) histone demethylase, primary screen, biochemical, single concentration HTS. 96,000 tested, 0.15% active. inhibition, % at 12.5 µM. Lysine-specific demethylase 4C (Homo sapiens), Q9H3R0. GST-KDM4C 2-372, H3K9me3 peptide, LANCE TR-FRET. AID 720574, 2013;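 active = mean replicate inhibition above about 25%, with at least 55% of replicates also reaching it, limit read from the data, passing the limit was not always enough; inconclusive = only one of those two conditions met; inactive = neither condition met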
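Material: N-terminal GST-fused human GASC-1 (KDM4C) fragment, residues 2-372. Input: 10 nM enzyme. Incubation: enzyme reaction 30 min, then detection 60 min, both room temperature. Doses: one test concentration per compound. Read-out basis: inhibition from TR-FRET ratio decrease. Detection: LANCE TR-FRET, excitation 340 nm, emissions 618 and 671 nm.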
T cruzi growth-1: T. cruzi intracellular proliferation inhibitors, primary screen, cell-based, beta-gal Tulahuen parasites, NIH3T3 host, luminescence | AID 624255, 2012 | inhibition, % at 8.34 µM | 77,000 tested, 5.9% active | T. cruzi beta-gal in NIH3T3, GalScreen luminescence, 90 h;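 active = mean inhibition above about 93%, with at least 55% of replicates each passing it, limit read from the data, passing the limit was not always enough; inconclusive = only one of those two conditions holds; inactive = neither condition holds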
IDH1 mut inh: inhibitors of IDH1 R132H reductase, primary screen, biochemical, plate reader, single point; Isocitrate dehydrogenase [NADP] cytoplasmic (Homo sapiens), O75874; diaphorase/resazurin fluorescence, 60 min; inhibition, % at 10 µM; 70,000 tested, 0.18% active; in the data active = inhibition above about 34%; inconclusive = no clear call, values can overlap the other calls; inactive = below about 11%
Target sequence (O75874 whole entry R132H): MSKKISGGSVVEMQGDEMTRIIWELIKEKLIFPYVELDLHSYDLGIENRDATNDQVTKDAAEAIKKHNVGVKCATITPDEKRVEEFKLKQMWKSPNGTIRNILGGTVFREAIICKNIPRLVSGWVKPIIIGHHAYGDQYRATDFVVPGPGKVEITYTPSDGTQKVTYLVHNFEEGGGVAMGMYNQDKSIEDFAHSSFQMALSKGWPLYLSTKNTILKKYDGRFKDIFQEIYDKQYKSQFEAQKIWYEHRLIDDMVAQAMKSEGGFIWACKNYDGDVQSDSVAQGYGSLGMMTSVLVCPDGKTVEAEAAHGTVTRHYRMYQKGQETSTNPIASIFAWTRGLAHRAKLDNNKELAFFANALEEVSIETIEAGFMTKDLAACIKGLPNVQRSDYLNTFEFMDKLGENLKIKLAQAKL
T cruzi growth-2: T. cruzi intracellular proliferation inhibitors, confirmation, cell-based, NIH3T3 host, beta-gal parasite, luminescence, cherry-pick. shares compounds with T cruzi growth-1. T. cruzi beta-gal in NIH3T3, GalScreen luminescence, 90 h. inhibition, % at 8.35 µM. 5,600 tested, 72% active. AID 651739, 2012;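 active = mean replicate inhibition above about 95% and at least 55% of replicates individually reaching it, limit read from the data; inconclusive = only one of the two criteria is met; inactive = neither criterion is met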
T cruzi growth-3: inhibitors of intracellular T. cruzi replication, confirmation, NIH3T3 host cells, beta-gal parasites, cherry-pick, set 2; shares compounds with T cruzi growth-1; T. cruzi beta-gal in NIH3T3, GalScreen luminescence, 90 h; inhibition, % at 2.09 µM; 5,600 tested, 21% active;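 active = mean inhibition above about 95%, with at least 55% of replicates also reaching it, limit read from the data; inconclusive = meets just one of the two conditions; inactive = meets neither condition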
NIH3T3 tox: cytotoxicity in mouse NIH/3T3 fibroblasts, confirmation, cytotoxicity control for T. cruzi proliferation inhibitor project, cell-based, cherry-pick, single point | shares compounds with T cruzi growth-1 | NIH/3T3 viability, CellTiter-Glo ATP luminescence, 90 h | cytotoxicity (signal decrease), % at 8.35 µM | 5,600 tested, 14% active | AID 651742, 2012;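 active = mean signal decrease across replicates above about 35% based on untreated-well scatter, with enough replicates individually passing, limit read from the data; inconclusive = no rule stated though some were filed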
NIH3T3 tox 2: NIH/3T3 fibroblast cytotoxicity, confirmation, cytotoxicity control, cell-based, cherry-pick, single point, set 2 | AID 651744, 2012 | shares compounds with T cruzi growth-1 | NIH/3T3 viability, CellTiter-Glo ATP luminescence, 90 h | 5,600 tested, 56% active | inhibition, % at 24.9 µM;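 active = mean loss of cell viability signal at or above a set limit, and enough replicates individually reaching it; inconclusive = meets only the mean limit or only the replicate share; inactive = meets neither condition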
Numbers stand for hits. The sample as a whole holds a higher share of hits than the screen did.

For CC(=O)c1ccc(NC(=O)CSc2nc(-c3ccccc3)cc(=O)[nH]2)cc1 the results were IDH1 mut inh inactive.
`C[C@H]1CN([C@@H](C)CO)S(=O)(=O)c2ccc(C#CC3CC3)cc2O[C@H]1CN(C)C(=O)C1CCCCC1` gave GASC1 inh inactive, T cruzi growth-1 100.0, T cruzi growth-2 106.1, T cruzi growth-3 inactive, NIH3T3 tox inactive and NIH3T3 tox 2 50.8.
CO[C@H](CN(C)C(=O)Nc1ccc(C(F)(F)F)cc1)[C@H](C)CN(Cc1ccccc1Cl)[C@@H](C)CO was read as GASC1 inh inactive, T cruzi growth-1 114, IDH1 mut inh inactive, T cruzi growth-2 101, T cruzi growth-3 100, NIH3T3 tox 50 and NIH3T3 tox 2 104.
For NC(=O)CC1C(=O)N(c2ccc(Cl)cc2)C(=S)N1Cc1cccnc1 (stereo unspecified) the results were IDH1 mut inh inactive.
For O=C(Nc1sc2c(c1C(=O)NCC1CCCO1)CCCC2)c1ccc(Cl)cc1Cl (stereo unspecified) the results were IDH1 mut inh inactive.
`COc1ccc(C#Cc2ccc([C@@H]3[C@@H](CO)N4CCCCN(C(=O)Nc5ccc(F)cc5)C[C@H]34)cc2)cc1` gave GASC1 inh inactive, T cruzi growth-1 116, T cruzi growth-2 97, T cruzi growth-3 120, NIH3T3 tox 123 and NIH3T3 tox 2 105.
C[C@H](CO)N1C[C@H](C)[C@@H](CN(C)Cc2cncnc2)Oc2ncc(C#Cc3ccccn3)cc2C1=O was read as GASC1 inh inactive, T cruzi growth-1 inconclusive, IDH1 mut inh inactive, T cruzi growth-2 103, T cruzi growth-3 inactive, NIH3T3 tox inactive and NIH3T3 tox 2 inactive.
O=C(Nc1ccc(C(F)(F)F)cc1)Nc1ccc2c(c1)[C@@H]1C[C@H](CC(=O)N3CCc4ccccc4C3)O[C@H](CO)[C@@H]1O2 was read as GASC1 inh inactive, T cruzi growth-1 118.6, IDH1 mut inh inactive, T cruzi growth-2 inactive, T cruzi growth-3 122.4, NIH3T3 tox inactive and NIH3T3 tox 2 inactive.
For Cc1ccc(S(=O)(=O)N(C)C[C@@H]2OCCCC[C@@H](C)Oc3ccc(NC(=O)C4CCCCC4)cc3C(=O)N([C@H](C)CO)C[C@@H]2C)cc1 the results were GASC1 inh inactive and T cruzi growth-1 inactive.
`O=C(Nc1ccccc1F)N1CCCCN2[C@H](CO)[C@@H](c3ccc(C4=CCCC4)cc3)[C@H]2C1` gave GASC1 inh inactive and T cruzi growth-1 inactive.
Cc1ccc(S(=O)(=O)N(C)C[C@H]2Oc3ccc(NC(=O)Cn4cnnn4)cc3C(=O)N([C@H](C)CO)C[C@@H]2C)cc1 was read as GASC1 inh inactive, T cruzi growth-1 inactive and IDH1 mut inh inactive.
Cc1cc(=O)[nH]c(SCCOc2ccccc2C#N)n1 was read as IDH1 mut inh inactive.
Screening O=C(Nc1ccccc1F)N1CCCCN2[C@H](C1)[C@H](c1ccc(C#Cc3cccnc3)cc1)[C@@H]2CO returned GASC1 inh inactive and T cruzi growth-1 inactive.
For Cc1cccc(S(=O)(=O)N[C@@H]2CC[C@H](CCn3cc(-c4ccccn4)nn3)O[C@@H]2CO)c1 the results were GASC1 inh inactive, T cruzi growth-1 inactive and IDH1 mut inh inactive.
For C[C@H](CO)N1C[C@H](C)[C@@H](CN(C)Cc2ccc3c(c2)OCO3)Oc2c(NC(=O)Nc3ccc(C(F)(F)F)cc3)cccc2C1=O the results were GASC1 inh inactive, T cruzi growth-1 103.7, T cruzi growth-2 96.8, T cruzi growth-3 105.0, NIH3T3 tox inactive and NIH3T3 tox 2 96.9.
Screening COc1cccc(-c2ccc3c(c2)[C@@H]2[C@@H](CCN2C(=O)C2CCOCC2)[C@@H](CO)N3)c1 returned GASC1 inh inactive, T cruzi growth-1 103.3, T cruzi growth-2 100.7, T cruzi growth-3 inconclusive, NIH3T3 tox inactive and NIH3T3 tox 2 inactive.
Cc1ccc(C)c(S(=O)(=O)NCC(=O)Nc2ccc(F)c(Cl)c2)c1 was read as IDH1 mut inh inactive.
`C[C@@H]1CN([C@@H](C)CO)S(=O)(=O)c2ccc(C3=CCCC3)cc2O[C@H]1CN(C)Cc1ccccc1F` gave GASC1 inh inactive, T cruzi growth-1 121, IDH1 mut inh inactive, T cruzi growth-2 101, T cruzi growth-3 105, NIH3T3 tox inactive and NIH3T3 tox 2 104.
`C[C@H](CO)N1C[C@H](C)[C@H](CN(C)Cc2ccccc2)OCCCC[C@H](C)Oc2ccc(NS(=O)(=O)c3ccc(F)cc3)cc2C1=O` gave GASC1 inh 59.3, T cruzi growth-1 inconclusive, T cruzi growth-2 112.9, T cruzi growth-3 inactive, NIH3T3 tox inactive and NIH3T3 tox 2 91.7.
For COC(=O)/C=C(\C)CCC1(C)C(C)CCC2(C)C(C)=CC(=O)CC21 (stereo unspecified) the results were IDH1 mut inh inactive.
`CC1=C(C(=O)Nc2ccccc2C)C(c2cccc([N+](=O)[O-])c2)n2ncnc2N1` (stereo unspecified) gave IDH1 mut inh inactive.
`CC(C)CC#Cc1ccc2c(c1)O[C@H](CN(C)C(=O)C1CCCCC1)[C@H](C)CN([C@H](C)CO)S2(=O)=O` gave GASC1 inh inactive, T cruzi growth-1 111, T cruzi growth-2 99, T cruzi growth-3 106, NIH3T3 tox 63 and NIH3T3 tox 2 104.
